{
  "source": "paper PMC7693064",
  "about": "(American Journal of Hematology, 2020)",
  "key": {"alternative pathway": {"system": "alternative pathway", "test": "AH50 assay, hemolytic activity of the alternative pathway, PHAROAH", "format": "in vivo, human"}, "classical pathway": {"system": "classical pathway", "test": "CH50 assay, hemolytic activity of the classical pathway, PHAROAH", "format": "in vivo, human", "details": "six subjects, first year of treatment, with eculizumab", "outline": "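Results were reported in complement activity enzyme units or U/mL, as the laboratory changed units during the study. Each value was judged against the reference range in use at that time point. Individual subject data were plotted over time.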"}, "[1]": {"test": "Pegcetacoplan serum concentrations", "format": "in vivo, human", "details": "single-dose phase, SC 25 or 50 mg (cohorts 1 and 2)"}, "PNH RBCs": {"system": "PNH RBCs", "format": "in vivo, human", "outline": "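Whole-blood flow cytometry. RBCs were gated with FITC anti-human glycophorin A, and CD59 was detected with PE anti-CD59 to classify type II (partial) and type III (complete) deficient cells. C3 deposition was detected with biotinylated anti-human C3d plus streptavidin-APC. Matched mouse IgG isotype controls were included.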"}, "subjects with PNH [2]": {"system": "subjects with PNH", "test": "Hemolytic markers", "format": "in vivo, human"}, "subjects with PNH [3]": {"system": "subjects with PNH", "test": "Packed RBC transfusions, PHAROAH", "format": "in vivo, human", "outline": "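Packed RBC transfusions given to each cohort 4 subject were recorded throughout the study. […] Pegcetacoplan was given at 270 mg/d SC, and dosing could be increased with Sponsor approval.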"}, "C3": {"target": "C3 (Homo sapiens, UniProt P01024)", "sequence (P01024 23-1663)": "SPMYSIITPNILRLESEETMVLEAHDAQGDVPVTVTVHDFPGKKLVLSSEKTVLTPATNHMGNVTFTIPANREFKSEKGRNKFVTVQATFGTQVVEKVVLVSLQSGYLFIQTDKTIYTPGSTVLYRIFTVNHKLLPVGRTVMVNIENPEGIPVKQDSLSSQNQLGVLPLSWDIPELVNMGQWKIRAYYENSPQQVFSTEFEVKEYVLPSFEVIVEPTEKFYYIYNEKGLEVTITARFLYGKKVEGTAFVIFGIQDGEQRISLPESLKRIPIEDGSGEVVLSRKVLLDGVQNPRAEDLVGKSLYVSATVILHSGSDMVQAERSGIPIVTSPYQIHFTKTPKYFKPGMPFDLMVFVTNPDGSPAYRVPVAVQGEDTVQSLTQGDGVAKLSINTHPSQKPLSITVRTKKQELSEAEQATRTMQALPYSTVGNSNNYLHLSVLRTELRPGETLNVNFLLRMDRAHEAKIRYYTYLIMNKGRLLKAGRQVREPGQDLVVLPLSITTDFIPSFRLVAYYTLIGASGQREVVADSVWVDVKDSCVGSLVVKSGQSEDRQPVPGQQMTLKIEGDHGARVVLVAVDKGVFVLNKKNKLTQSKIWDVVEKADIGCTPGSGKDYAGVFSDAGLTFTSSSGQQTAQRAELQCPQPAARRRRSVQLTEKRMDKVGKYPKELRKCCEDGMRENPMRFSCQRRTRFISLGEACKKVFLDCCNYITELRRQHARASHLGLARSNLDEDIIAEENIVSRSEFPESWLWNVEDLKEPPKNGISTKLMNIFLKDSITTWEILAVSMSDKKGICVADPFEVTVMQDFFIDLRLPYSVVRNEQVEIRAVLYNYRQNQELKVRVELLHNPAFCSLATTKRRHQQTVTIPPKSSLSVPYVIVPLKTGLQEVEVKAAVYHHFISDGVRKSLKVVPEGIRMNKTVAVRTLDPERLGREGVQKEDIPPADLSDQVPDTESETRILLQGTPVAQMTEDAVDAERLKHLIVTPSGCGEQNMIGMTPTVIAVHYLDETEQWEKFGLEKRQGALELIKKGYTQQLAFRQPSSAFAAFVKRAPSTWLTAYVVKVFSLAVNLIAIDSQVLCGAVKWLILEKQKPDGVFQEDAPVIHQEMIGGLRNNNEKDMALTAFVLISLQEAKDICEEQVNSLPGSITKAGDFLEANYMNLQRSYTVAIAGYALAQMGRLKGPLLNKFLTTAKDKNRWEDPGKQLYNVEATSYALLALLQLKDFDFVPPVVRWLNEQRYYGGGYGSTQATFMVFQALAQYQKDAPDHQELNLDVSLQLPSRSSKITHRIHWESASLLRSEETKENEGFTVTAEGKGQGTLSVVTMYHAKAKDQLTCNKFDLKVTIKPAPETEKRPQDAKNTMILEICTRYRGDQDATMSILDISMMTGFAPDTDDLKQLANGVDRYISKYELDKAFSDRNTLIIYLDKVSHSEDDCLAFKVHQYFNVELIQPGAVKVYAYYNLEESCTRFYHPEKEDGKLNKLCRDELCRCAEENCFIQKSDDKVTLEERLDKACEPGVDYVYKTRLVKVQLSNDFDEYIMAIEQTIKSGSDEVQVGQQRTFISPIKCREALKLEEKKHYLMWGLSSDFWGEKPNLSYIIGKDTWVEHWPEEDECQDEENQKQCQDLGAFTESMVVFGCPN", "test": "Serum C3 levels, PHAROAH", "format": "in vivo", "outline": "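Values were judged against the reference range in use at each time point. For one subject, pegcetacoplan dosing was suspended between days 29 and 56 and resumed at 180 mg/d on day 57. Individual data were plotted over time.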"}, "[4]": {"details": "subject 12, day 421, after initial attempt to discontinue eculizumab with no increase in pegcetacoplan dosing"}},
  "data": [
    {"substance": "pegcetacoplan", "values": [
      {"measurement": "AH50 levels", "setting": "alternative pathway; after eculizumab discontinuation", "result": "increased following eculizumab discontinuation"},
      {"measurement": "Subjects with AH50 levels within the 77-159 U/mL reference range", "setting": "alternative pathway; last evaluation time point, four subjects who completed the study", "result": "two of the four"},
      {"measurement": "Effect on CH50", "setting": "classical pathway", "result": "No significant effect"},
      {"measurement": "Time of peak serum concentration", "setting": "[1]", "result": "a week after dosing"},
      {"measurement": "Deposition of C3 fragments on the surface of type II and III RBCs", "setting": "PNH RBCs; all subjects in cohort 4", "result": "decrease"},
      {"measurement": "Type II and III cells as a proportion of the clonal distribution of total RBCs", "setting": "PNH RBCs; five subjects, by day 85", "result": "> 90", "unit": "%"},
      {"measurement": "Subjects with hemoglobin levels within reference range 11.1-15.9 g/dL", "setting": "subjects with PNH [2]; after 2 years of treatment, four remaining subjects", "result": "three of the four"},
      {"measurement": "Reticulocyte count, change during the study", "setting": "subjects with PNH [2]; cohort 4", "result": "reductions were observed in all subjects"},
      {"measurement": "Total bilirubin levels, change during the study", "setting": "subjects with PNH [2]; cohort 4", "result": "Decreases in total bilirubin levels were observed in all subjects"},
      {"measurement": "Hemoglobin levels", "setting": "subjects with PNH [2]; cohort 4, all six subjects", "result": "increased in all subjects by day 29"},
      {"measurement": "LDH levels during treatment", "setting": "subjects with PNH [2]; cohort 4, with some fluctuations", "result": "remained stable"},
      {"measurement": "LDH level", "setting": "subjects with PNH [2]; [4]", "result": 1571, "unit": "U/L"},
      {"measurement": "Total bilirubin level", "setting": "subjects with PNH [2]; [4]", "result": 2.3, "unit": "mg/dL"},
      {"measurement": "Transfusion avoidance", "setting": "subjects with PNH [3]; four subjects who completed the study", "result": "achieved in all four subjects"},
      {"measurement": "Packed RBC transfusions received during the study", "setting": "subjects with PNH [3]; subject 9, seven given before steady state or after pegcetacoplan was suspended", "result": "nine"},
      {"measurement": "Serum C3 levels, change", "setting": "C3; all subjects in cohort 4", "result": "increase"},
      {"measurement": "Serum C3 level", "setting": "C3; subject 11, day 29", "result": 415, "unit": "mg/dL"},
      {"measurement": "Serum C3 level", "setting": "C3; subject 11, day 57, after suspension of pegcetacoplan dosing", "result": 107, "unit": "mg/dL"}
    ]}
  ]
}
